Key:
[1] = target: T1, Human immunodeficiency virus type 1 integrase (Human immunodeficiency virus 1, UniProt Q7ZJM1); experiment: Inhibition of 3'-processing catalytic activity HIV1 integrase
Method in brief: (§1)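 Wild-type HIV-1 IN (200 nM final) preincubated with inhibitor for 30 min at 30 °C. Buffer: 25 mM MOPS pH 7.2, 7.5 mM MnCl2, 50 mM NaCl, 10% DMSO, BSA and reducing agents. Reactions were quenched with formamide dye. IC50 was taken from log concentration versus percent inhibition.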

[2] = target: T1, Human immunodeficiency virus type 1 integrase; experiment: Inhibition of strand transfer catalytic activity HIV1 integrase; method in brief: as §1
[3] = tested on: CEM-SS; experiment: Cytotoxicity against human T cell line CEM-SS; format: functional
Method in brief: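 Uninfected CEM-SS cells were exposed to serial compound dilutions on the same plate as the antiviral test, at 37 °C with 5% CO2 for 6 days. Viability was measured by XTT (0.2 mg/mL, 4 h) absorbance at 450 nm.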

[4] = tested on: Human immunodeficiency virus 1; experiment: Antiviral activity in human T cell line CEM-SS infected with HIV1; format: functional, organism-based
Method in brief: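 CEM-SS cells at 5×10^3/well were infected with HIV-1 RF (MOI 0.3), and serial compound dilutions were added immediately. Cells were kept at 37 °C with 5% CO2 for 6 days. Viability was read by XTT (0.2 mg/mL, 4 h) absorbance at 450 nm.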

T1 sequence (Q7ZJM1 whole entry): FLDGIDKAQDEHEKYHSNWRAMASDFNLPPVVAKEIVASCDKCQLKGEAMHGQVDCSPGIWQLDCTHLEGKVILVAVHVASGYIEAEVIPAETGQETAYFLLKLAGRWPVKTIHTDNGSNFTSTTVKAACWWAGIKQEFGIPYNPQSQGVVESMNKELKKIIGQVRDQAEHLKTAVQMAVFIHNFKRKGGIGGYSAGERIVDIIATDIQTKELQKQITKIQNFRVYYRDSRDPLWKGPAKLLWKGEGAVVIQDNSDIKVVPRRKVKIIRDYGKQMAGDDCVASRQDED

| SMILES | IC50 [1] | IC50 [2] | CC50 [3] | EC50 ([4]; t cell line) | EC50 ([4]; Human immunodeficiency virus 1, T-cell, read-out: EC50) |
| --- | --- | --- | --- | --- | --- |
| O=C(N/N=C/c1cc(Br)ccc1O)/C(=C/C=C/c1ccccc1)NC(=O)c1ccccc1 | 90 µM | 23 µM | Toxic | – | – |
| CC(C)Cn1c(=O)c(C(=O)Nc2ccccc2S(N)(=O)=O)c(O)c2ccccc21 | 40 µM | 16 µM | – | Not Active | – |
| O=C(c1ccccc1)c1cc(Br)ccc1NC(=O)c1nc[nH]c1C(=O)O | 16 µM | 17 µM | – | – | – |
| COC(=O)c1ccc(C(=O)OC)c(NC(=O)c2ccc(C)c([N+](=O)[O-])c2)c1 | 92 µM | > 100 µM | – | – | – |
| O=C(/C=C/c1ccc(-c2ccccc2[N+](=O)[O-])o1)Nc1ccc(O)c(-c2nc3ccccc3o2)c1 | 23 µM | 63 µM | – | – | – |
| O=C(/C=C/c1ccco1)NC(=S)Nc1ccccc1O | 57 µM | 28 µM | Toxic | – | – |
| COc1ccc2oc(=O)c(-c3csc(N/N=C/c4ccccc4O)n3)cc2c1 | 30 µM | 10 µM | – | Not Active | – |
| O=C(O)C(Cc1c[nH]c2ccccc12)NS(=O)(=O)c1ccccc1[N+](=O)[O-] (configuration not stated) | 88 µM | 56 µM | – | – | – |
| Oc1ccccc1/C=N/CC(O)C/N=C/c1ccccc1O | 97 µM | 61 µM | – | – | – |
| CCOC(=O)c1c(-c2ccccc2)csc1NC(NC(=O)c1ccco1)C(=O)c1ccc(C)cc1 (configuration not stated) | > 100 µM | 79 µM | – | – | – |
| O=C(N/N=C/c1ccc(/C=N/NC(=O)c2cc(O)cc(O)c2)cc1)c1cc(O)cc(O)c1 | 76 µM | 56 µM | – | – | – |
| O=C(Nc1ccc(O)c(-c2nc3ccccc3o2)c1)c1cccc2ccccc12 | 14 µM | 6 µM | – | – | – |
| O=C(CSc1nc2ccccc2n1Cc1ccccc1)N/N=C/c1cc(Br)ccc1O | 60 µM | 51 µM | Toxic | – | – |
| CCOC(=O)CCc1cc(C(=O)OCC)c(CCC(=O)OCC)cc1C(=O)OCC | > 100 µM | 94 µM | – | – | – |
| O=C(/C=C(\O)c1ccc(Cl)cc1)C(=O)/N=N/c1c(O)[nH]c2ccc(Br)cc12 | 42 µM | 28 µM | Toxic | – | – |
| CC(=O)c1cc(C(=O)CC(=O)Nc2cccc([N+](=O)[O-])c2)sc1Nc1ccccc1 | 97 µM | 29 µM | – | – | – |
| COc1cc(/C=N/NC2=NC(=O)C(CC(=O)Nc3ccc(Cl)c(Cl)c3)S2)ccc1O (configuration not stated) | 89 µM | 38 µM | Toxic | – | – |
| Cc1ccc(C(=O)C2=C(O)C(=O)N(CCCc3c[nH]cn3)C2c2ccc(Cl)cc2)cc1 (configuration not stated) | 93 µM | 67 µM | – | – | – |

| SMILES | IC50 [1] | IC50 [2] | CC50 [3] | EC50 ([4]; t cell line) | EC50 ([4]; Human immunodeficiency virus 1, T-cell, read-out: EC50) |
| --- | --- | --- | --- | --- | --- |
| Cc1[nH]n(-c2ccccc2)c(=O)c1C(c1ccc(O)c(O)c1)c1c(C)n(C)n(-c2ccccc2)c1=O (configuration not stated) | 89 µM | 31 µM | Toxic | – | – |
| CC(=O)c1cc(C(=O)CC(=O)Nc2ccc([N+](=O)[O-])cc2)sc1Nc1ccccc1 | 80 µM | 28 µM | – | – | – |
| O=C(CSc1nc(O)cc(CSc2ccc(Cl)cc2)n1)Nc1ccc(Cl)cc1Cl | – | – | Toxic | – | – |
| CCSc1nnc(N2C(=O)c3ccc(C(=O)c4ccc(C(=O)O)cc4)cc3C2=O)s1 | 98 µM | 65 µM | – | – | – |
| CC(=O)c1cc(C(=O)CC(=O)Nc2ccccc2)sc1Nc1ccccc1 | > 100 µM | > 100 µM | – | – | – |
| O=C(/C=C/c1ccc(Cl)cc1)Nc1ccc(NC(=O)c2ccco2)cc1 | 90 µM | 91 µM | – | – | – |
| Cc1ccc(S(=O)(=O)Nc2ccccc2/N=C/c2sc3ccccc3c2O)cc1 | 88 µM | 68 µM | – | – | – |
| O=C(CC1Sc2ccccc2NC1=O)Nc1cccc(C(=O)O)c1 (configuration not stated) | 79 µM | 71 µM | – | – | – |
| Cc1ccc(C(=O)N/C(=C/c2ccc(-c3ccc(Cl)cc3Cl)o2)C(=O)NCCCO)cc1 | > 1000 µM | 85 µM | – | – | – |
| COc1ccc(CCNC(=O)CC(=O)N/N=C/c2ccco2)cc1OC | > 100 µM | 90 µM | Toxic | – | – |
| O=C(Cc1ccccc1)Nc1cc(C(=O)O)c(NC(=O)Cc2ccccc2)cc1C(=O)O | 9 µM | 7 µM | > 400 µM | – | 104 µM |
| COc1ccc(N(CC(=O)N/N=C/c2c(O)ccc3ccccc23)S(C)(=O)=O)cc1Cl | 95 µM | 59 µM | – | – | – |
| O=C(CSc1nc(CSc2ccc(Cl)cc2)cc(=O)[nH]1)Nc1ccc(Cl)cc1Cl | 34 µM | 24 µM | – | – | – |
| O=C(/N=N/c1c(O)[nH]c2ccc(F)cc12)/C(=C/C=C/c1ccccc1)NC(=O)c1ccccc1 | 60 µM | 38 µM | Toxic | – | – |
| O=C(O)c1cc(NC(=O)c2cccc3ccccc23)c(C(=O)O)cc1NC(=O)c1cccc2ccccc12 | 28 µM | 21 µM | – | – | – |
| COc1ccc(C(=O)Nc2ccc(O)c(-c3nc4ccccc4o3)c2)cc1[N+](=O)[O-] | 6 µM | 7 µM | – | – | – |
| O=C(Nc1ccc(O)c(-c2nc3cc(Cl)ccc3o2)c1)c1cccnc1 | 61 µM | 10 µM | – | Not Active | – |

— ChEMBL document CHEMBL1141221, “Diketo acid pharmacophore. 2. Discovery of structurally diverse inhibitors of HIV-1 integrase” (J Med Chem, 2005)
